pIC50: −log10 of the molar value.
Tests used:
[1] = target: T1, NAD-dependent protein deacetylase sirtuin-2 (Homo sapiens) (UniProt Q8IXJ6); test: Inhibition of recombinant human C-terminal His-tagged SIRT2 (50 to 389 end residues) expressed in Escherichia coli at 10 uM using p53 derived (379 to 382 residues) fluorogenic peptide substrate RHKK(Ac)-AMC preincubated for 10 mins followed by substrate addition in presence of NAD+ by fluorescence assay relative to control
T1 sequence (whole entry): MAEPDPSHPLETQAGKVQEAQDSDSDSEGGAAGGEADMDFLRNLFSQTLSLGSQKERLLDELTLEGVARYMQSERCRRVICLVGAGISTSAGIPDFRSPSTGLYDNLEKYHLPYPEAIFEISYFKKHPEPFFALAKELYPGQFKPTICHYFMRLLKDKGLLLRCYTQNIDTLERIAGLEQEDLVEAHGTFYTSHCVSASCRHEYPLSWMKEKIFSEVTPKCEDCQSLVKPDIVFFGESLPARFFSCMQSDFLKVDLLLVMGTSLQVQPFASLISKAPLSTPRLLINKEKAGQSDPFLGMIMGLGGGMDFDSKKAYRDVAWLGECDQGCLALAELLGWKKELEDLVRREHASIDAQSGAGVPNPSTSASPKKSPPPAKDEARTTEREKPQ
Outline: (§1)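 Two-step fluorogenic assay with p53 379–382 RHKK(Ac)-AMC. Compound (from 10 mM DMSO stock) preincubated ~10 min with human SIRT before substrate addition. Developer then releases fluorophore, read at ex 360/em 460 nm.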

[2] = target: T2, NAD-dependent protein deacetylase sirtuin-2 (Homo sapiens, UniProt Q8IXJ6); test: Inhibition of recombinant human C-terminal His-tagged SIRT2 (50 to 389 end residues) expressed in Escherichia coli using p53 derived (379 to 382 residues) fluorogenic peptide substrate RHKK(Ac)-AMC preincubated for 10 mins followed by substrate addition in presence of NAD+ by fluorescence assay; outline: as §1
T2 sequence (Q8IXJ6 whole entry): T1 sequence (whole entry)

**Q.** How did the inhibition [1] turn out when `O=c1c2c3c(sc2ncn1Cc1cccc2cccnc12)CC(NCc1cccnc1)CC3` (stereo not given) was run?
**A.** 91%

**Q.** What about the pIC50 [2] of the same compound?
**A.** 5.53

**Q.** For `COc1ccc2ccccc2c1Cn1cnc2sc3c(c2c1=O)CCC(NC1CCCC1)C3` (stereo not given), which inhibition [1] is on record?
**A.** 99%

**Q.** And the pIC50 [2]?
**A.** 5.93

**Q.** How did the inhibition [1] turn out when `O=c1c2c3c(sc2ncn1Cc1ccc2ccccc2c1)CC(NCC1CCCCC1)CC3` (stereo not given) was run?
**A.** 87%

**Q.** And the pIC50 [2]?
**A.** 5.26

**Q.** `COc1ccccc1Cn1cnc2sc3c(c2c1=O)CCC(NCc1ccccc1)C3` (stereo not given) was tested. Which inhibition [1] did it give?
**A.** 75%

**Q.** And the pIC50 [2]?
**A.** 4.98

**Q.** With `COc1ccc(CNC2CCc3c(sc4ncn(Cc5cccc6cccnc56)c(=O)c34)C2)cn1` (stereo not given) as the compound, how does the inhibition [1] read?
**A.** 90%

**Q.** What about the pIC50 [2] of the same compound?
**A.** 5.58

**Q.** `O=c1c2c3c(sc2ncn1Cc1cccc2cccnc12)CC(NCc1cccc(F)c1)CC3` (stereo not given) was tested. Which inhibition [1] did it give?
**A.** 94%

**Q.** What about the pIC50 [2] of the same compound?
**A.** 5.76

**Q.** With `O=c1c2c3c(sc2ncn1Cc1cccc(-c2ccccc2)c1)CC(NC1CCCC1)CC3` (stereo not given) as the compound, how does the inhibition [1] read?
**A.** 98%

**Q.** What about the pIC50 [2] of the same compound?
**A.** 5.82

**Q.** Which inhibition [1] does the source give for `O=c1c2c3c(sc2ncn1Cc1cccc2cccnc12)CC(NCc1ccccn1)CC3` (stereo not given) here?
**A.** 87%

**Q.** And the pIC50 [2]?
**A.** 5.58

**Q.** How did the pIC50 [2] turn out when `COc1cccc(CNC2CCc3c(sc4ncn(Cc5c(OC)ccc6ccccc56)c(=O)c34)C2)c1` (stereo not given) was run?
**A.** 5.72

**Q.** `COc1ccc2ccccc2c1Cn1cnc2sc(CCN(C)C)c(C)c2c1=O` was tested. Which inhibition [1] did it give?
**A.** 30%

**Q.** How did the inhibition [1] turn out when `COc1ccc(NC2CCc3c(sc4ncn(Cc5cccc(-c6ccccc6)c5)c(=O)c34)C2)cc1` (stereo not given) was run?
**A.** 31%

**Q.** With `CC(=O)NCCNC1CCc2c(sc3ncn(Cc4ccc5ccccc5c4)c(=O)c23)C1` (stereo not given) as the compound, how does the inhibition [1] read?
**A.** 47%

**Q.** Which inhibition [1] does the source give for `CC(=O)NCCNC1CCc2c(sc3ncn(Cc4cccc5cccnc45)c(=O)c23)C1` (stereo not given) here?
**A.** 28%

**Q.** Which inhibition [1] does the source give for `O=c1c2c3c(sc2ncn1Cc1ccc2ccccc2c1)CC(NCCN1CCCC1)CC3` (stereo not given) here?
**A.** 52%

**Q.** For `O=c1c2c3c(sc2ncn1Cc1cccc2ccccc12)CC(NCCC1CCCCC1)CC3` (stereo not given), which inhibition [1] is on record?
**A.** 65%

**Q.** With `N#Cc1ccc(CNC2CCc3c(sc4ncn(Cc5cccc6ccccc56)c(=O)c34)C2)cc1` (stereo not given) as the compound, how does the inhibition [1] read?
**A.** 66%

**Q.** With `O=c1c2c3c(sc2ncn1Cc1ccc2ccccc2c1)CC(NCc1ccc(Cl)cc1)CC3` (stereo not given) as the compound, how does the inhibition [1] read?
**A.** 49%

**Q.** For `COc1ccccc1CCNC1CCc2c(sc3ncn(Cc4cccc5cccnc45)c(=O)c23)C1` (stereo not given), which inhibition [1] is on record?
**A.** 63%

**Q.** With `COc1ccc2ccccc2c1Cn1cnc2sc3c(c2c1=O)CCC(NCc1ccccc1)C3` (stereo not given) as the compound, how does the pIC50 [2] read?
**A.** 4.68

**Q.** Which inhibition [1] does the source give for `COCCNC1CCc2c(sc3ncn(Cc4cccc5ccccc45)c(=O)c23)C1` (stereo not given) here?
**A.** 35%

**Q.** With `O=c1c2c3c(sc2ncn1Cc1cccc(-c2ccccc2)c1)CC(NCc1cccc(Cl)c1)CC3` (stereo not given) as the compound, how does the inhibition [1] read?
**A.** 43%

**Q.** `COc1cccc(Cn2cnc3sc4c(c3c2=O)CCC(NCc2cccnc2)C4)c1` (stereo not given) was tested. Which inhibition [1] did it give?
**A.** 27%

**Q.** With `COc1cccc(CNC2CCc3c(sc4ncn(Cc5cccc(OC)c5)c(=O)c34)C2)c1` (stereo not given) as the compound, how does the inhibition [1] read?
**A.** 58%

**Q.** For `COc1cccc(Cn2cnc3sc4c(c3c2=O)CCC(NCCc2ccncc2)C4)c1` (stereo not given), which inhibition [1] is on record?
**A.** 39%

**Q.** With `O=c1c2c3c(sc2ncn1Cc1ccccc1)CC(NCc1ccncc1)CC3` (stereo not given) as the compound, how does the inhibition [1] read?
**A.** 33%

**Q.** Which inhibition [1] does the source give for `O=c1c2c3c(sc2ncn1Cc1cccc2ccccc12)CC(NCc1ccccc1F)CC3` (stereo not given) here?
**A.** 71%

**Q.** Which inhibition [1] does the source give for `Cc1ccc(NC2CCc3c(sc4ncn(Cc5cccc(-c6ccccc6)c5)c(=O)c34)C2)cc1` (stereo not given) here?
**A.** 27%

**Q.** With `COc1ccc(Cn2cnc3sc4c(c3c2=O)CCC(NCc2ccccc2F)C4)c2ccccc12` (stereo not given) as the compound, how does the inhibition [1] read?
**A.** 71%

**Q.** Which inhibition [1] does the source give for `Cc1cccc(NC2CCc3c(sc4ncn(Cc5ccc6ccccc6c5)c(=O)c34)C2)c1` (stereo not given) here?
**A.** 31%

**Q.** With `O=c1c2c3c(sc2ncn1Cc1cccc2ccccc12)CC(NCC1CCOC1)CC3` (stereo not given) as the compound, how does the inhibition [1] read?
**A.** 72%

**Q.** `COc1ccc(Cn2cnc3sc4c(c3c2=O)CCC(Nc2ccc(C)cc2)C4)c2ccccc12` (stereo not given) was tested. Which inhibition [1] did it give?
**A.** 35%

**Q.** Which inhibition [1] does the source give for `Cc1ccc(NC2CCc3c(sc4ncn(Cc5cccc6ccccc56)c(=O)c34)C2)cc1` (stereo not given) here?
**A.** 50%

**Q.** With `Cc1cccc(NC2CCc3c(sc4ncn(Cc5cccc(-c6ccccc6)c5)c(=O)c34)C2)c1` (stereo not given) as the compound, how does the inhibition [1] read?
**A.** 28%

**Q.** `COc1ccccc1CCNC1CCc2c(sc3ncn(Cc4cccc5ccccc45)c(=O)c23)C1` (stereo not given) was tested. Which inhibition [1] did it give?
**A.** 60%

**Q.** Which inhibition [1] does the source give for `COc1ccc(Cn2cnc3sc4c(c3c2=O)CCC(NCc2cccs2)C4)c2ccccc12` (stereo not given) here?
**A.** 71%

**Q.** Which inhibition [1] does the source give for `COc1ccccc1Cn1cnc2sc3c(c2c1=O)CCC(NCc1cncnc1)C3` (stereo not given) here?
**A.** 45%

**Q.** With `O=c1c2c3c(sc2ncn1Cc1cccc2cccnc12)CC(NC1CCCC1)CC3` (stereo not given) as the compound, how does the inhibition [1] read?
**A.** 30%

**Q.** With `COc1ccc(Cn2cnc3sc4c(c3c2=O)CCC(Nc2ccc(F)cc2)C4)c2ccccc12` (stereo not given) as the compound, how does the inhibition [1] read?
**A.** 56%

**Q.** For `COc1ccc(Cn2cnc3sc4c(c3c2=O)CCC(NCCNC(C)=O)C4)c2ccccc12` (stereo not given), which inhibition [1] is on record?
**A.** 58%

**Q.** How did the inhibition [1] turn out when `COc1ccc2ccccc2c1Cn1cnc2sc3c(c2c1=O)CCC(NCc1cncnc1)C3` (stereo not given) was run?
**A.** 33%

**Q.** With `COc1ccc2ccccc2c1Cn1cnc2sc(CCNCc3ccc(C#N)cc3)c(C)c2c1=O` as the compound, how does the inhibition [1] read?
**A.** 51%

**Q.** Which inhibition [1] does the source give for `COc1ccc(NC2CCc3c(sc4ncn(Cc5ccc(OC)c6ccccc56)c(=O)c34)C2)cc1` (stereo not given) here?
**A.** 41%

**Q.** `Cc1noc(C)c1CNC1CCc2c(sc3ncn(Cc4cccc(-c5ccccc5)c4)c(=O)c23)C1` (stereo not given) was tested. Which inhibition [1] did it give?
**A.** 60%

**Q.** For `O=c1c2c3c(sc2ncn1Cc1ccccc1)CC(NCc1ccccn1)CC3` (stereo not given), which inhibition [1] is on record?
**A.** 26%

**Q.** How did the inhibition [1] turn out when `Cc1cccc(NC2CCc3c(sc4ncn(Cc5cccc6ccccc56)c(=O)c34)C2)c1` (stereo not given) was run?
**A.** 41%

**Q.** How did the inhibition [1] turn out when `O=c1c2c3c(sc2ncn1Cc1cccc2ccccc12)CC(NC1CCc2ccccc21)CC3` (stereo not given) was run?
**A.** 58%

**Q.** `O=c1c2c3c(sc2ncn1Cc1ccc2ccccc2c1)CC(NC1CCCc2ccccc21)CC3` (stereo not given) was tested. Which inhibition [1] did it give?
**A.** 37%

**Q.** How did the inhibition [1] turn out when `COc1ccc2ccccc2c1Cn1cnc2sc3c(c2c1=O)CCC(Nc1cccc(C)c1)C3` (stereo not given) was run?
**A.** 27%

**Q.** Which inhibition [1] does the source give for `O=c1c2c3c(sc2ncn1Cc1cccc(-c2ccccc2)c1)CC(NC1CCc2ccccc21)CC3` (stereo not given) here?
**A.** 45%

**Q.** For `O=c1c2c3c(sc2ncn1Cc1cccc(-c2ccccc2)c1)CC(NCc1ccccc1Cl)CC3` (stereo not given), which inhibition [1] is on record?
**A.** 39%

**Q.** How did the inhibition [1] turn out when `N#Cc1ccc(CNC2CCc3c(sc4ncn(Cc5ccc6ccccc6c5)c(=O)c34)C2)cc1` (stereo not given) was run?
**A.** 67%

**Q.** `Cc1nn(C)c(C)c1CNC1CCc2c(sc3ncn(Cc4cccc5cccnc45)c(=O)c23)C1` (stereo not given) was tested. Which inhibition [1] did it give?
**A.** 74%

**Q.** How did the inhibition [1] turn out when `COc1cccc(NC2CCc3c(sc4ncn(Cc5ccc(OC)c6ccccc56)c(=O)c34)C2)c1` (stereo not given) was run?
**A.** 25%

**Q.** For `O=c1c2c3c(sc2ncn1Cc1ccccc1)CC(NCc1ccccc1Cl)CC3` (stereo not given), which inhibition [1] is on record?
**A.** 67%

**Q.** `O=c1c2c3c(sc2ncn1Cc1ccccc1)CC(NCCc1cccnc1)CC3` (stereo not given) was tested. Which inhibition [1] did it give?
**A.** 27%

**Q.** How did the inhibition [1] turn out when `O=c1c2c3c(sc2ncn1Cc1ccc2ccccc2c1)CC(NCCC1CCCCC1)CC3` (stereo not given) was run?
**A.** 59%

**Q.** How did the inhibition [1] turn out when `COc1ccccc1Cn1cnc2sc3c(c2c1=O)CCC(NCc1ccncc1)C3` (stereo not given) was run?
**A.** 64%

**Q.** `CC(=O)NCCNC1CCc2c(sc3ncn(Cc4cccc5ccccc45)c(=O)c23)C1` (stereo not given) was tested. Which inhibition [1] did it give?
**A.** 28%

**Q.** For `O=c1c2c3c(sc2ncn1Cc1ccc2ccccc2c1)CC(NCc1cccc(Cl)c1)CC3` (stereo not given), which inhibition [1] is on record?
**A.** 49%

**Q.** With `COc1ccc(Cn2cnc3sc4c(c3c2=O)CCC(Nc2ccc3c(c2)OCO3)C4)c2ccccc12` (stereo not given) as the compound, how does the inhibition [1] read?
**A.** 38%

**Q.** For `Cc1nn(C)c(C)c1CNC1CCc2c(sc3ncn(Cc4ccccc4)c(=O)c23)C1` (stereo not given), which inhibition [1] is on record?
**A.** 32%

**Q.** For `O=c1c2c3c(sc2ncn1Cc1ccccc1)CC(NCc1cccnc1)CC3` (stereo not given), which inhibition [1] is on record?
**A.** 42%

**Q.** Which inhibition [1] does the source give for `O=c1c2c3c(sc2ncn1Cc1cccc2ccccc12)CC(NCc1ccccc1)CC3` (stereo not given) here?
**A.** 66%

**Q.** Which inhibition [1] does the source give for `O=c1c2c3c(sc2ncn1Cc1cccc(-c2ccccc2)c1)CC(NC1CCCc2ccccc21)CC3` (stereo not given) here?
**A.** 22%

**Q.** `COc1cccc(Cn2cnc3sc4c(c3c2=O)CCC(NCc2ccc(OC)nc2)C4)c1` (stereo not given) was tested. Which inhibition [1] did it give?
**A.** 28%

**Q.** `COc1ccc(Cn2cnc3sc4c(c3c2=O)CCC(NCc2cccc(Cl)c2)C4)c2ccccc12` (stereo not given) was tested. Which inhibition [1] did it give?
**A.** 6.5%

**Q.** How did the inhibition [1] turn out when `O=c1c2c3c(sc2ncn1Cc1cccc2cccnc12)CC(NCC1CCCO1)CC3` (stereo not given) was run?
**A.** 58%

Reference: ChEMBL document CHEMBL4004822, “Thienopyrimidinone Based Sirtuin-2 (SIRT2)-Selective Inhibitors Bind in the Ligand Induced Selectivity Pocket” (J Med Chem, 2017)
